Only some compounds are listed: those with a hit (about 2.2% of all), similar ones and a draw of the others.
PvdQ inh: blocks Pseudomonas aeruginosa PvdQ acylase activity; purified PvdQ acylase, fluorescence plate reader; inhibition, % at 10 µM; 340,000 compounds, 0.063% hits; in the data active = inhibition above about 30%, passing the limit was not always enough
Env fusion inh: HIV envelope-mediated fusion inhibition; 360,000 compounds, 1.1% hits; inhibition, % at 12.3 µM; AID 651610; HeLa-JRFL Env/CEM21 cell fusion, luciferase;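 active = mean replicate inhibition score of at least 50 and every replicate individually at or above 50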
Ecoli rRNA inh: inhibits bacterial ribosomal RNA function over humanized ribosomes. 350,000 compounds, 1.6% hits. AID 720706. E. coli WT GFP vs humanized-ribosome RFP mutants, fluorescence, 24 h; stronger effect = lower value; DMSO median 0, no signal -100. GFP signal change (wild-type ribosome), % (no concentration beside the values);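 active = significant combined selectivity score with lowered wild-type GFP, culture density cut under 30%, mutant RFP and density less affected; inactive = any of these conditions unmet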
PDI inh: blocks human protein disulfide isomerase activity; P07237; inhibition, % at 10 µM; AID 588391; PDI insulin aggregation turbidity, A650, 90 min; 350,000 compounds, 0.052% hits;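 active = mean inhibition across replicates of 30% or more, whatever share of single replicates reach that level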
ERp5 inh: ERp5 (human) disulfide isomerase inhibition | inhibition, % at 9.99 µM | ERp5 insulin aggregation, absorbance 650 nm, 90 min | AID 651711 | Q15084 | 350,000 compounds, 0.05% hits;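 active = mean replicate inhibition above about 25%, with every replicate also reaching it, limit read from the data, passing the limit was not always enough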
Target sequence (Q15084 whole entry, looked up): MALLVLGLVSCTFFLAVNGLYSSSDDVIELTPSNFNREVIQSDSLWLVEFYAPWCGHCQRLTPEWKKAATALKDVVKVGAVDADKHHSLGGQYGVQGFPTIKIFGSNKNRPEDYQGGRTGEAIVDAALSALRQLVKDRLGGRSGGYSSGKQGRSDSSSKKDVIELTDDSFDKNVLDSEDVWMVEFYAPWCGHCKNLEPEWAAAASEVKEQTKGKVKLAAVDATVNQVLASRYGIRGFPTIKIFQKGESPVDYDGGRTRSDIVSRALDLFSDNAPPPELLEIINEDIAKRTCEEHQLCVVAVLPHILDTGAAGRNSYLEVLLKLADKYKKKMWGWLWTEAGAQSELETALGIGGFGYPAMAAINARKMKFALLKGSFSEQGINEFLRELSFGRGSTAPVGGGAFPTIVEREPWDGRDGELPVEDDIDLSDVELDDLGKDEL
FN deposit inh: fibronectin deposition inhibition | AID 743247 | inhibition, % at 12.6 µM | AH1F fibroblasts, Alexa488-fibronectin deposition fluorescence, overnight | 350,000 compounds, 0.086% hits;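 active = mean inhibition across replicates of 30% or more, regardless of how many single replicates reach that level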
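Assay system: AH1F fibroblast monolayer, labelled fibronectin deposition. Amount: 10000 cells per well. Also added: labelled fibronectin 24 nM. Compound: single-point pinned compound. Incubation: cell attachment 1 h, compound and FN exposure overnight. Detection: fluorescence after three HBSS washes, excitation 485 nm, emission 525 nm. Read-out: inhibition of fibronectin deposition signal.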
Hits are given with their value; [ ] = remark or other dose.

Results for O=c1c2ccccc2c(C=NCCCN2CCOCC2)c(O)n1Cc1ccc2c(c1)OCO2 ?
PvdQ inh: inactive; Env fusion inh: inactive; Ecoli rRNA inh: -28.9; PDI inh: inactive; ERp5 inh: inactive; FN deposit inh: inactive

Results for C[C@@H]1CN([C@@H](C)CO)C(=O)Cc2cc(NS(=O)(=O)c3ccc(F)cc3)ccc2O[C@H]1CN(C)Cc1ccc(Cl)c(Cl)c1 ?
Env fusion inh: 100[16.7 µM]; Ecoli rRNA inh: inactive

What do the screens show for `O=C1CCC(=O)N1CNc1ccc(Oc2ccccc2)cc1`?
PvdQ inh: inactive; Ecoli rRNA inh: -13.3; PDI inh: inactive; ERp5 inh: inactive

What do the screens show for `CC(C)C(c1nnnn1Cc1ccco1)N1CCN(c2nc3ccccc3s2)CC1` (stereo unspecified)?
PvdQ inh: inactive; Env fusion inh: inactive; PDI inh: inactive; FN deposit inh: 39

What do the screens show for `C[C@H](CO)N1C[C@H](C)[C@H](CN(C)C(=O)NC2CCCCC2)Oc2ccc(NS(C)(=O)=O)cc2C1=O`?
Ecoli rRNA inh: inactive; ERp5 inh: inactive

How did Nc1c(O)ccc2c1C(=O)c1ccccc1C2=O do in these assays?
Env fusion inh: inactive; Ecoli rRNA inh: -56; ERp5 inh: inactive; FN deposit inh: inactive

What do the screens show for `CC=Cc1ccc2n(c1=O)C[C@@H]1[C@@H](CO)[C@H](C(=O)NCC)[C@H]2N1C(=O)Nc1cc(F)ccc1F` (mixture of isomers)?
Ecoli rRNA inh: inactive; ERp5 inh: inactive

What do the screens show for `COc1cc(OC)cc(C(=O)N2CCCC(Nc3ccc(F)cc3)C2)c1` (stereo unspecified)?
PvdQ inh: inactive; Env fusion inh: inactive; Ecoli rRNA inh: inactive; PDI inh: inactive; ERp5 inh: inactive; FN deposit inh: inactive

What do the screens show for `CC=Cc1ccc2n(c1=O)C[C@@H]1[C@@H](CO)[C@H](C(=O)NCC3CC3)[C@H]2N1Cc1cccnc1` (mixture of isomers)?
Ecoli rRNA inh: inactive; ERp5 inh: inactive

How did CC(=O)c1ccc(NC(=S)Nc2ccc3cn[nH]c3c2)cc1 do in these assays?
PvdQ inh: inactive; Env fusion inh: inactive; Ecoli rRNA inh: inactive; PDI inh: inactive; ERp5 inh: inactive

Results for CC(C)(C)c1ccc(OCCC(=O)Nc2ccc(N3CCOCC3)cc2N2CCOCC2)cc1 ?
PvdQ inh: inactive; Env fusion inh: 68.8; Ecoli rRNA inh: inactive; PDI inh: inactive; ERp5 inh: inactive; FN deposit inh: inactive

Results for Cc1ccsc1/C=N\Nc1cn[nH]c(=O)c1Cl ?
PvdQ inh: inactive; Env fusion inh: 56.0; Ecoli rRNA inh: inactive; PDI inh: inactive; ERp5 inh: inactive; FN deposit inh: inactive

Results for Cc1cc(C)nc(Nc2cccc(Cl)c2)n1 ?
PvdQ inh: inactive; Env fusion inh: inactive; Ecoli rRNA inh: inactive; PDI inh: inactive; ERp5 inh: inactive; FN deposit inh: inactive

Results for C[C@H](CO)N1C[C@H](C)[C@H](CN(C)C(=O)Nc2ccc(C(F)(F)F)cc2)Oc2c(NC(=O)CCCCCC(=O)Nc3ccccc3N)cccc2C1=O ?
Ecoli rRNA inh: inactive; ERp5 inh: inactive

Results for CC(C)NC(=O)Nc1cccc2c1O[C@@H](CN(C)C(=O)Nc1ccc3c(c1)OCO3)[C@@H](C)CN([C@H](C)CO)C2=O ?
Ecoli rRNA inh: inactive; ERp5 inh: inactive

How did Cn1cnc([N+](=O)[O-])c1Oc1cccc(O)c1 do in these assays?
PvdQ inh: inactive; Env fusion inh: inactive; PDI inh: inactive; FN deposit inh: inactive

Results for O=C(N/N=C/c1ccccc1O)C(=O)N1CCCCCC1 ?
PvdQ inh: inactive; Env fusion inh: inactive; Ecoli rRNA inh: -25; PDI inh: inactive; ERp5 inh: inactive; FN deposit inh: inactive
